Measurements reported in ChEMBL document CHEMBL2440012, “Design, synthesis and anticonvulsant properties of new N-Mannich bases derived from 3-phenylpyrrolidine-2,5-diones” (Bioorg Med Chem, 2013).
Calls of active or inactive are those of the source. The rule behind the calls is not given here.

Tests used:
Rattus norvegicus [1] = assay: Anticonvulsant activity in albino Sprague-Dawley rat assessed as protection against maximal electroshock-induced seizures at 30 mg/kg, po measured after 2 hrs; assay type: functional
Procedure, shortened: (§1)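 Male Sprague-Dawley rats, four per group, dosed p.o. at 30 mg/kg in 0.5% methylcellulose/water suspension; MES test at 0.25, 0.5, 1, 2 and 4 h, motor impairment examined in parallel; number of rats out of four protected.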

Rattus norvegicus [2] = assay: Anticonvulsant activity in ip dosed albino rat assessed as protection against pilocarpine-induced status epilepticus measured 0.5 hrs post first stage 3 seizure; assay type: functional
Procedure, shortened: (§2)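 Male Sprague-Dawley rats (150–180 g) dosed ip, followed by challenge dose of pilocarpine; compound given relative to first stage III seizure (time zero or 0.5 h); outcome scored as protection or no protection, plus body-weight change 24 h after first stage III seizure.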

Mus musculus [3] = assay: Neurotoxicity in ip dosed albino CF1 mouse assessed as time to peak effect by rotorod test; assay type: toxicity, organism-based; conditions: in vivo
Rattus norvegicus [4] = assay: Anticonvulsant activity in albino Sprague-Dawley rat assessed as protection against maximal electroshock-induced seizures at 30 mg/kg, po measured after 0.5 hr; assay type: functional; procedure, shortened: as §1
Rattus norvegicus [5] = assay: Anticonvulsant activity in albino rat assessed as protection against pilocarpine-induced status epilepticus at 400 mg/kg, ip measured 0.5 hrs post first stage 3 seizure; assay type: functional, organism-based; design: dose 400 mg/kg; procedure, shortened: as §2
Cytochrome P450 3A4 [6] = target: T1, Cytochrome P450 3A4 (Homo sapiens, UniProt P08684); assay: Inhibition of CYP3A4 (unknown origin) using 200 uM testosterone as substrate assessed as formation of 6-beta-OH-testosterone relative to control; assay type: ADME
Rattus norvegicus [7] = assay: Anticonvulsant activity in albino Sprague-Dawley rat assessed as protection against maximal electroshock-induced seizures at 30 mg/kg, po measured after 1 hr; assay type: functional; procedure, shortened: as §1
Mus musculus [8] = assay: Anticonvulsant activity in ip dosed albino CF1 mouse assessed as protection against subcutaneous pentylenetetrazole-induced convulsion in half or more animals measured after 4 hrs; assay type: functional; conditions: albino CF1, 4 h, read-out: MED
Procedure, shortened: (§3)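 Male CF-1 mice given ip suspension in 0.5% methylcellulose/water at 30, 100 and 300 mg/kg; MES, scPTZ (pentylenetetrazole 85 mg/kg sc, CD97 dose for clonic seizures ≥5 s) and rotarod (inability to hold balance 1 min in each of three trials) assessed at 0.5 and 4 h; value is minimum dose active in half or more animals.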

Mus musculus [9] = assay: Anticonvulsant activity in ip dosed albino CF1 mouse assessed as protection against maximal electroshock-induced seizures in half or more animals measured after 0.5 hr; assay type: functional; conditions: read-out: MED; procedure, shortened: as §3
Mus musculus [10] = assay: Anticonvulsant activity in albino CF1 mouse assessed as assessed as protection against 6 Hz psychomotor seizure at 100 mg/kg, ip after 2 hrs by minimal clonic seizure test; assay type: functional; conditions: route intraperitoneal
Procedure, shortened: (§4)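 Male CF-1 mice, groups of four, dosed ip in 0.5% methylcellulose/water suspension, then challenged by 6-Hz corneal stimulation at 32 mA (0.2 ms pulses, 3 s, constant current) at 0.25, 0.5, 1, 2 or 4 h; count of mice out of four protected from stunned posture/clonic seizure.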

Mus musculus [11] = assay: Anticonvulsant activity in albino CF1 mouse assessed as protection against maximal electroshock-induced seizures at 300 mg/kg, ip measured after 4 hrs; assay type: functional, organism-based; design: dose 300 mg/kg; procedure, shortened: as §3
Mus musculus [12] = assay: Anticonvulsant activity in albino CF1 mouse assessed as assessed as protection against 6 Hz psychomotor seizure at 100 mg/kg, ip after 1 hr by minimal clonic seizure test; assay type: functional; conditions: route intraperitoneal; procedure, shortened: as §4
Rattus norvegicus [13] = assay: Anticonvulsant activity in albino Sprague-Dawley rat assessed as protection against maximal electroshock-induced seizures at 30 mg/kg, po measured after 0.25 hr; assay type: functional; procedure, shortened: as §1
Mus musculus [14] = assay: Anticonvulsant activity in albino CF1 mouse assessed as assessed as protection against 6 Hz psychomotor seizure at 100 mg/kg, ip after 0.5 hr by minimal clonic seizure test; assay type: functional; conditions: route intraperitoneal; procedure, shortened: as §4
Rattus norvegicus [15] = assay: Anticonvulsant activity in albino Sprague-Dawley rat assessed as protection against maximal electroshock-induced seizures at 30 mg/kg, po measured after 4 hrs; assay type: functional; procedure, shortened: as §1
Mus musculus [16] = assay: Neurotoxicity in albino CF1 mouse assessed as minimum motor impairment at 300 mg/kg, ip measured after 4 hrs by rotorod test; assay type: toxicity, organism-based; design: dose 300 mg/kg, route intraperitoneal; conditions: in vivo; procedure, shortened: as §3
Mus musculus [17] = assay: Anticonvulsant activity in albino CF1 mouse assessed as assessed as protection against 6 Hz psychomotor seizure at 100 mg/kg, ip after 4 hrs by minimal clonic seizure test; assay type: functional; conditions: route intraperitoneal; procedure, shortened: as §4
Mus musculus [18] = assay: Protection index, ratio of TD50 for neurotoxicity in ip dosed albino CF1 mouse by rotorod test to ED50 for anticonvulsant activity in ip dosed albino CF1 mouse by 6 Hz psychomotor seizure test; assay type: functional
Mus musculus [19] = assay: Anticonvulsant activity against 6 Hz psychomotor seizure in ip dosed albino CF1 mouse by minimal clonic seizure test; assay type: functional
Mus musculus [20] = assay: Neurotoxicity in ip dosed albino CF1 mouse assessed as minimum motor impairment in half or more animals measured after 0.5 hrs by rotorod test; assay type: toxicity, organism-based; conditions: in vivo; procedure, shortened: as §3
Mus musculus [21] = assay: Anticonvulsant activity in albino CF1 mouse assessed as assessed as protection against 6 Hz psychomotor seizure at 100 mg/kg, ip after 0.25 hr by minimal clonic seizure test; assay type: functional; conditions: route intraperitoneal; procedure, shortened: as §4
Mus musculus [22] = assay: Anticonvulsant activity against 6 Hz psychomotor seizure in ip dosed albino CF1 mouse assessed as time to peak effect by minimal clonic seizure test; assay type: functional
Mus musculus [23] = assay: Anticonvulsant activity in ip dosed albino CF1 mouse assessed as protection against subcutaneous pentylenetetrazole-induced convulsion in half or more animals measured after 0.5 hr; assay type: functional; conditions: albino CF1, 0.5 h, read-out: MED; procedure, shortened: as §3
Cytochrome P450 3A4 [24] = target: T1, Cytochrome P450 3A4; assay: Inhibition of CYP3A4 (unknown origin) using 50 uM testosterone as substrate assessed as formation of 6-beta-OH-testosterone relative to control; assay type: ADME
[25] = Neurotoxicity in ip dosed albino CF1 mouse by rotorod test; assay type: toxicity, organism-based; conditions: in vivo
Mus musculus [26] = assay: Neurotoxicity in ip dosed albino CF1 mouse assessed as minimum motor impairment in half or more animals measured after 4 hrs by rotorod test; assay type: toxicity, organism-based; conditions: in vivo; procedure, shortened: as §3
Mus musculus [27] = assay: Anticonvulsant activity in ip dosed albino CF1 mouse assessed as protection against maximal electroshock-induced seizures in half or more animals measured after 4 hrs; assay type: functional; conditions: read-out: MED; procedure, shortened: as §3
Mus musculus [28] = assay: Toxicity in albino CF1 mouse assessed as sedation at 100 mg/kg, ip measured after 4 hrs by rotorod test; assay type: organism-based; design: dose 100 mg/kg, route intraperitoneal; conditions: in vivo
Mus musculus [29] = assay: Anticonvulsant activity in albino CF1 mouse assessed as assessed as protection against 6 Hz psychomotor seizure at 50 mg/kg, ip after 0.25 hr by minimal clonic seizure test; assay type: functional; conditions: route intraperitoneal; procedure, shortened: as §4
Mus musculus [30] = assay: Anticonvulsant activity against […] psychomotor seizure in ip dosed albino CF1 mouse by minimal clonic seizure test; assay type: functional
Mus musculus [31] = assay: Anticonvulsant activity in albino CF1 mouse assessed as assessed as protection against 6 Hz psychomotor seizure at 50 mg/kg, ip after 1 hr by minimal clonic seizure test; assay type: functional; conditions: route intraperitoneal; procedure, shortened: as §4
Mus musculus [32] = assay: Anticonvulsant activity against […] psychomotor seizure in ip dosed albino CF1 mouse assessed as time to peak effect by minimal clonic seizure test; assay type: functional
Mus musculus [33] = assay: Anticonvulsant activity in albino CF1 mouse assessed as assessed as protection against 6 Hz psychomotor seizure at 50 mg/kg, ip after 4 hrs by minimal clonic seizure test; assay type: functional; conditions: route intraperitoneal; procedure, shortened: as §4
Rattus norvegicus [34] = assay: Anticonvulsant activity in albino rat assessed as protection against pilocarpine-induced status epilepticus at 100 mg/kg, ip measured 0.5 hrs post first stage 3 seizure; assay type: functional, organism-based; design: dose 100 mg/kg; procedure, shortened: as §2
Mus musculus [35] = assay: Anticonvulsant activity in albino CF1 mouse assessed as assessed as protection against 6 Hz psychomotor seizure at 50 mg/kg, ip after 0.5 hr by minimal clonic seizure test; assay type: functional; conditions: route intraperitoneal; procedure, shortened: as §4
Mus musculus [36] = assay: Anticonvulsant activity in albino CF1 mouse assessed as assessed as protection against 6 Hz psychomotor seizure at 50 mg/kg, ip after 2 hrs by minimal clonic seizure test; assay type: functional; conditions: route intraperitoneal; procedure, shortened: as §4

T1 sequence (P08684 whole entry): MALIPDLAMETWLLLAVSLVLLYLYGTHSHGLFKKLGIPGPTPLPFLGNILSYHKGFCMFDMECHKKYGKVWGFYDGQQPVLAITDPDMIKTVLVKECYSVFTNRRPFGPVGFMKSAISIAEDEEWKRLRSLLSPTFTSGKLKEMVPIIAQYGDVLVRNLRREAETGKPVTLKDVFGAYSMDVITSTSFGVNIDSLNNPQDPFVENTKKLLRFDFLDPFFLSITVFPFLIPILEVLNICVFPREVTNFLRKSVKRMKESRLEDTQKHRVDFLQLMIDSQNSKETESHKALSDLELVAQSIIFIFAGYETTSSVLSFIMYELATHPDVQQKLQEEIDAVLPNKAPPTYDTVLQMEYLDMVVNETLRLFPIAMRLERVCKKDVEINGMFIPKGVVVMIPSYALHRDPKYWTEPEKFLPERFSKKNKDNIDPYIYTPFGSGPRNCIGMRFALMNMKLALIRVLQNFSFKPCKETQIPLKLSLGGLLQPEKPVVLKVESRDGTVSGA

Row | Compound | Activity (Rattus norvegicus [1]) | Time (Mus musculus [3]) [h] | Activity (Rattus norvegicus [4]) | Activity (Rattus norvegicus [7]) | minimal effective dose (Mus musculus [8]) [mg/kg] | minimal effective dose (Mus musculus [9]) [mg/kg] | Activity (Mus musculus [10]) [%] | Activity (Mus musculus [12]) [%] | Activity (Rattus norvegicus [13]) | Activity (Mus musculus [14]) [%] | Activity (Rattus norvegicus [15]) | Activity (Mus musculus [17]) [%] | ED50 (Mus musculus [19]) [mg/kg] | Activity (Mus musculus [21]) [%] | Time (Mus musculus [22]) [h] | minimal effective dose (Mus musculus [23]) [mg/kg] | further results
1 | O=C1CC(c2ccccc2)C(=O)N1CN1CCOCC1 (racemic) | inactive | 0.25 | inactive | inactive | 300 | 100 | 0 | 25 | inactive | 0 | inactive | 0 | 77.2 | 75 | 0.25 | 300 | ED50 (Rattus norvegicus [2]): 342 mg/kg; Activity (Rattus norvegicus [5]): Active; inhibition (INH) (Cytochrome P450 3A4 [6]): 19%; Activity (Mus musculus [11]): inactive; Activity (Mus musculus [16]): Non-toxic; Ratio TD50/ED50 (Mus musculus [18]): 3.79; MED (Mus musculus [20]): 300 mg/kg; inhibition (INH) (Cytochrome P450 3A4 [24]): 17%; TD50 [25]: 293 mg/kg
2 | O=C1CC(c2ccccc2Cl)C(=O)N1CN1CCOCC1 (racemic) | inactive | 0.25 | 25% | 25% | 300 | 100 | 100 | 100 | inactive | 100 | inactive | 100 | 31.1 | 100 | 0.25 | 100 | MED (Mus musculus [26]): 300 mg/kg; minimal effective dose (Mus musculus [27]): 100 mg/kg; MED (Mus musculus [28]): 300 mg/kg; Activity (Mus musculus [29]): 100%; ED50 (Mus musculus [30]): 55.6 mg/kg; Activity (Mus musculus [31]): 75%; Time (Mus musculus [32]): 0.5 h; Activity (Mus musculus [33]): 0%; Activity (Rattus norvegicus [34]): inactive; Activity (Mus musculus [35]): 75%; Activity (Mus musculus [36]): 75%
